Results taken from ChEMBL document CHEMBL1126724, “Multiple binding modes for the receptor-bound conformations of cyclic AII agonists” (J Med Chem, 1993).
*1 amine or outer side, *2 acyl side, *3 side chain or, on linkers, in order; H or OH if unused. Where a SMILES comes first, the peptide text is derived from it. Bridges are numbered along the chain shown (N, C = ends). Roman numbers before positions name the chains, in order. [ ]: non-standard residue; d: D form. Pro(4S-SH) = O=C([C@@H]1C[C@H](S[*:3])CN1[*:1])[*:2]; Sar = CNCC(=O)O

Tests used:
[1] = target: T1, Angiotensin II receptor (AT-1) type-1 (Rattus norvegicus, UniProt P29089+P25095); experiment: In vitro binding affinity to the angiotensin II receptor, type 1 in rat liver
T1 sequence (P29089 whole entry): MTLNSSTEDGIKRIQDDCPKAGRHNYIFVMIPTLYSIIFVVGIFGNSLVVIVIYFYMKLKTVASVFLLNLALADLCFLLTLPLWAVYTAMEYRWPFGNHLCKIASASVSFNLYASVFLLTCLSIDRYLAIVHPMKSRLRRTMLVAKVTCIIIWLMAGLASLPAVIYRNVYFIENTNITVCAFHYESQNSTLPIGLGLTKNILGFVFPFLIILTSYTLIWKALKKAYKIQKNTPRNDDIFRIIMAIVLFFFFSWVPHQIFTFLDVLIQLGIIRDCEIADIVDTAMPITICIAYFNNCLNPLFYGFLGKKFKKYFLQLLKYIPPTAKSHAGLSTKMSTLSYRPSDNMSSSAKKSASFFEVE
T1 sequence (P25095 whole entry): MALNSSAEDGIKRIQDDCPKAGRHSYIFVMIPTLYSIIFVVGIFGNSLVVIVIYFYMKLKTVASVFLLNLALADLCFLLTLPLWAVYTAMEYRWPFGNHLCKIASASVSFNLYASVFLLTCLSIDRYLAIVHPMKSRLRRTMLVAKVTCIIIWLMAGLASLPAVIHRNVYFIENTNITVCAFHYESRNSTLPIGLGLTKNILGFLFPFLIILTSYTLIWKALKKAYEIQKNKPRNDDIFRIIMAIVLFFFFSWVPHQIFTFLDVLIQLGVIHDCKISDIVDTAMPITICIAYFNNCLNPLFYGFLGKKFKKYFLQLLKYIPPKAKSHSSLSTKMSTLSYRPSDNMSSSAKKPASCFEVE
Procedure, shortened: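 Buffer: 50 mM NaH2PO4 pH 7.1 with 100 μM bacitracin, 0.2% BSA, 100 mM NaCl, 10 mM MgCl2, 1 mM EGTA. Incubated 1 h at 25 °C, then filtered, and filters counted. IC50 from weighted nonlinear regression to the mass action equation.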

[2] = target: T2, Type-1 angiotensin II receptor (Oryctolagus cuniculus, UniProt P34976); experiment: Agonist efficacy assessed from contractile responses on rabbit aorta Angiotensin II receptor, type 1; Not Active; format: functional, tissue-based
T2 sequence (P34976 whole entry): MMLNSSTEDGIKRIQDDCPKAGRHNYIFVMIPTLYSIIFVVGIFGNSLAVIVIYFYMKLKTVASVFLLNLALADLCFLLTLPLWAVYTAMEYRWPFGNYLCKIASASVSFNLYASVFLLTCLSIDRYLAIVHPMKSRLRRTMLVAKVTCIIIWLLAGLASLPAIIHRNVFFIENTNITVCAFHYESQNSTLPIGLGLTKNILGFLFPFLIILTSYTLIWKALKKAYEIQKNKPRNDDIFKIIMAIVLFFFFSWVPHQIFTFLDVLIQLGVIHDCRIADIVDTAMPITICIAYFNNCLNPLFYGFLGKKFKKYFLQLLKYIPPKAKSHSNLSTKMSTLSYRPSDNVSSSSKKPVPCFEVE
Procedure, shortened: (§1)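 Rabbit thoracic aortic rings held in 20-mL baths of Krebs-bicarbonate at 37 °C, gassed with 5% CO2 in oxygen. Resting tension 4.0 g, 90-min equilibration. Peptides added cumulatively until maximal response. EC50 read graphically from the curves as the concentration giving 50% of maximal contraction.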

Oryctolagus cuniculus = species: Oryctolagus cuniculus; experiment: Agonist efficacy assessed from contractile responses on rabbit aorta (AT1); format: functional; procedure, shortened: as §1

| IC50 [1] [µM] | EC50 [2] | EC50 (Oryctolagus cuniculus) [µM] | Compound |
| --- | --- | --- | --- |
| 4.7 | Not Active | – | CNCC(=O)N[C@@H](CCCN=C(N)N)C(=O)N1C[C@@H]2C[C@H]1C(=O)N[C@@H](Cc1ccc(O)cc1)C(=O)N[C@H](C(=O)N[C@@H](Cc1c[nH]cn1)C(=O)N1CCC[C@H]1C(=O)N[C@@H](Cc1ccccc1)C(=O)O)CSS2 (H-[Sar]R[Pro(4S-SH)]YCHPF-OH; disulfide 3-5) |
| 0.11 | – | 0.87 | CNCC(=O)N[C@@H](CCCN=C(N)N)C(=O)N1C[C@@H]2C[C@H]1C(=O)N[C@@H](Cc1ccc(O)cc1)C(=O)N[C@H](C(=O)N[C@@H](Cc1c[nH]cn1)C(=O)N1CCC[C@H]1C(=O)N[C@@H](Cc1ccccc1)C(=O)O)CSS[C@H]1C[C@@H](C(=O)N[C@@H](Cc3ccc(O)cc3)C(=O)N[C@H](C(=O)N[C@@H](Cc3c[nH]cn3)C(=O)N3CCC[C@H]3C(=O)N[C@@H](Cc3ccccc3)C(=O)O)CSS2)N(C(=O)[C@H](CCCN=C(N)N)NC(=O)CNC)C1 (I: H-[Sar]R[Pro(4S-SH)]YCHPF-OH / II: H-[Sar]R[Pro(4S-SH)]YCHPF-OH; disulfide I:3-II:5, I:5-II:3) |
| 0.00557 | – | 0.032 | CC[C@H](C)[C@H](NC(=O)[C@H](Cc1ccc(O)cc1)NC(=O)[C@@H](NC(=O)[C@@H](N)CCCN=C(N)N)C(C)C)C(=O)N[C@@H](Cc1c[nH]cn1)C(=O)N1CCC[C@H]1C(=O)N[C@@H](Cc1ccccc1)C(=O)O [ANGIOTENSIN III] |
| 0.3 | – | > 10 | H-DRVYIHPFHL-OH |
